In brackets after ≈: the same amount, converted by molar mass.
Legend:
MDCK = experiment: Cytotoxicity against MDCK cells after 48 hrs by MTT assay; format: cell-based, Canis lupus familiaris; details: dog
Procedure, shortened: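 MDCK cells were grown to monolayer in MEM with 5% fetal calf serum and washed with serum-free MEM. Compounds came from 5 mg/ml DMSO stocks as twofold dilutions of 1000–1 µg/ml in MEM, 48 h at 37 °C. After PBS washes, MTT (0.5 mg/ml) was added for 60 min at 37 °C, the deposit dissolved in DMSO and OD read at 535 nm. CTD50 is the concentration reducing viability 50%.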

Influenza A virus = experiment: Antiviral activity against Influenza A virus (A/Puerto Rico/8/34(H1N1)) infected in MDCK cells assessed as virus yield after 48 hrs end-point dilution method; format: functional, organism-based; details: A/Puerto Rico/8/1934(H1N1)
Procedure, shortened: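 MDCK monolayers were exposed to serial twofold compound dilutions in MEM with 2 mM arginine, 2 mM glutamine and 2 µg/mL trypsin for 1 h at 37 °C, then infected and cultured 48 h at 36 °C. Supernatant was tested by hemagglutination with 1% chicken erythrocytes (1 h, room temperature) and titre by end-point dilution. ED50 is the concentration decreasing virus production […].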

[1] = Selectivity index, ratio of CTD50 for MDCK cells to EC50 for Influenza A virus (A/Puerto Rico/8/34(H1N1)); format: toxicity, cell-based; details: dog, read-out: Selectivity Index
Procedure, shortened: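 Ratio of CTD50 (MDCK, MTT after 48 h) to ED50 (PR8 yield in MDCK by hemagglutination end-point titration after 48 h at 36 °C), both from twofold dilution series.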

Sc1nnnn1-c1ccccc1
Activity (MDCK): 151 µg/mL | EC50 (Influenza A virus): > 200 µg/mL | selectivity ratio [1]: < 1

O=S(=O)([O-])O.c1ccc(-n2n[n+](C34CC5CC(CC(C5)C3)C4)nc2SC23CC4CC(CC(C4)C2)C3)cc1
Activity (MDCK): 289 µg/mL | EC50 (Influenza A virus): 57 µg/mL | selectivity ratio [1]: 5

Cc1ncn(C23CC4CC(CC(C(C)N)(C4)C2)C3)n1.Cl.Cl (stereo unspecified)
Activity (MDCK): 960 µg/mL | EC50 (Influenza A virus): 62 µg/mL | selectivity ratio [1]: 15

CCn1n[n+](C23CC4CC(CC(C4)C2)C3)nc1[S-]
Activity (MDCK): 125 µg/mL | EC50 (Influenza A virus): 3 µg/mL (≈ 11.3 µM) | selectivity ratio [1]: 41

O=c1[nH]nnn1-c1ccccc1
Activity (MDCK): > 1000 µg/mL | EC50 (Influenza A virus): 294 µg/mL (≈ 1810 µM) | selectivity ratio [1]: 3

Cc1nnn(C23CC4CC(CC(C4)C2)C3)n1
Activity (MDCK): 569 µg/mL | EC50 (Influenza A virus): 77 µg/mL (≈ 353 µM) | selectivity ratio [1]: 7

CC(N)C12CC3CC(C1)CC(n1cnc(Cl)n1)(C3)C2.Cl (stereo unspecified)
Activity (MDCK): 140 µg/mL | EC50 (Influenza A virus): 15 µg/mL | selectivity ratio [1]: 9

CC(N)C12CC3CC(C1)CC(n1ncnn1)(C3)C2.Cl (stereo unspecified)
Activity (MDCK): 423 µg/mL | EC50 (Influenza A virus): 23 µg/mL | selectivity ratio [1]: 18

O=C(O)c1nn(C23CC4CC(CC(C4)C2)C3)cc1Br
Activity (MDCK): 443 µg/mL | EC50 (Influenza A virus): 300 µg/mL (≈ 922 µM) | selectivity ratio [1]: 1

CC(N)C12CC3CC(C1)CC(n1cnc([N+](=O)[O-])n1)(C3)C2.Cl (stereo unspecified)
Activity (MDCK): 131 µg/mL | EC50 (Influenza A virus): 120 µg/mL | selectivity ratio [1]: 1

Cc1nnn(C23CC4CC(CC(N)(C4)C2)C3)n1.Cl
Activity (MDCK): 213 µg/mL | EC50 (Influenza A virus): 13 µg/mL | selectivity ratio [1]: 16

CCc1nnn(C23CC4CC(CC(N)(C4)C2)C3)n1.Cl
Activity (MDCK): 262 µg/mL | EC50 (Influenza A virus): 25 µg/mL | selectivity ratio [1]: 10

CCOC(=O)Cc1nnn(C23CC4CC(CC(N)(C4)C2)C3)n1.Cl
Activity (MDCK): 127 µg/mL | EC50 (Influenza A virus): 18 µg/mL | selectivity ratio [1]: 7

NC1N=NC(Cc2nnn(C34CC5CC(CC(C5)C3)C4)n2)=N1 (stereo unspecified)
Activity (MDCK): 0.18 µg/mL | EC50 (Influenza A virus): 0.09 µg/mL (≈ 0.3 µM) | selectivity ratio [1]: 2

Cl.NC12CC3CC(C1)CC(n1cncn1)(C3)C2
Activity (MDCK): 1489 µg/mL | EC50 (Influenza A virus): 123 µg/mL | selectivity ratio [1]: 12

Cl.NC12CC3CC(C1)CC(n1cnc(Br)n1)(C3)C2
Activity (MDCK): 620 µg/mL | EC50 (Influenza A virus): 111 µg/mL | selectivity ratio [1]: 6

O=C(O)Cc1nnn(C23CC4CC(CC(C4)C2)C3)n1
Activity (MDCK): > 500 µg/mL | EC50 (Influenza A virus): 71 µg/mL (≈ 271 µM) | selectivity ratio [1]: > 7

CCCCOC(=O)Cc1nnn(C23CC4CC(CC(C4)C2)C3)n1
Activity (MDCK): < 1 µg/mL | EC50 (Influenza A virus): > 1 µg/mL | selectivity ratio [1]: < 1

c1nnn(C23CC4CC(CC(C4)C2)C3)n1
Activity (MDCK): 253 µg/mL | EC50 (Influenza A virus): 56 µg/mL (≈ 274 µM) | selectivity ratio [1]: 5

Cc1nn(C23CC4CC(CC(C4)C2)C3)c(C)c1N
Activity (MDCK): 600 µg/mL | EC50 (Influenza A virus): 100 µg/mL (≈ 408 µM) | selectivity ratio [1]: 6

[S-]c1n[n+](C23CC4CC(CC(C4)C2)C3)nn1-c1ccccc1
Activity (MDCK): 300 µg/mL | EC50 (Influenza A virus): 130 µg/mL (≈ 416 µM) | selectivity ratio [1]: 2

Cc1nnn(C23CC4CC(CC(C(C)N)(C4)C2)C3)n1.Cl (stereo unspecified)
Activity (MDCK): 242 µg/mL | EC50 (Influenza A virus): 8 µg/mL | selectivity ratio [1]: 30

S=c1[nH]nnn1C12CC3CC(CC(C3)C1)C2
Activity (MDCK): 167 µg/mL | EC50 (Influenza A virus): 15 µg/mL (≈ 63.5 µM) | selectivity ratio [1]: 11

OC12CC3CC(C1)CC(n1nn[nH]c1=S)(C3)C2
Activity (MDCK): 146 µg/mL | EC50 (Influenza A virus): 8 µg/mL (≈ 31.7 µM) | selectivity ratio [1]: 18

c1nnnn1C12CC3CC(CC(C3)C1)C2
Activity (MDCK): 281 µg/mL | EC50 (Influenza A virus): 11 µg/mL (≈ 53.8 µM) | selectivity ratio [1]: 25

Cl.NC12CC3CC(C1)CC(n1ncnn1)(C3)C2
Activity (MDCK): 552 µg/mL | EC50 (Influenza A virus): 22 µg/mL | selectivity ratio [1]: 25

Clc1ncn(C23CC4CC(CC(C4)C2)C3)n1
Activity (MDCK): 583 µg/mL | EC50 (Influenza A virus): 59 µg/mL (≈ 248 µM) | selectivity ratio [1]: 10

OC12CC3CC(C1)CC(N=C=S)(C3)C2
Activity (MDCK): > 500 µg/mL | EC50 (Influenza A virus): 150 µg/mL (≈ 717 µM) | selectivity ratio [1]: > 3

CCc1nnn(C23CC4CC(CC(C(C)N)(C4)C2)C3)n1.Cl (stereo unspecified)
Activity (MDCK): 299 µg/mL | EC50 (Influenza A virus): 6 µg/mL | selectivity ratio [1]: 50

c1ncn(C23CC4CC(CC(C4)C2)C3)n1
Activity (MDCK): 358 µg/mL | EC50 (Influenza A virus): 77 µg/mL (≈ 379 µM) | selectivity ratio [1]: 5

CCOC(=O)Cc1nnn(C23CC4CC(CC(C4)C2)C3)n1
Activity (MDCK): > 1000 µg/mL | EC50 (Influenza A virus): 232 µg/mL (≈ 799 µM) | selectivity ratio [1]: 4

CC(N)C12CC3CC(CC(C3)C1)C2 (stereo unspecified) [RIMANTADINE]
Activity (MDCK): 60 µg/mL | EC50 (Influenza A virus): 5 µg/mL (≈ 27.9 µM) | selectivity ratio [1]: 12

— ChEMBL document CHEMBL1157723, “Synthesis and anti-viral activity of azolo-adamantanes against influenza A virus” (Bioorg Med Chem, 2010)
